# Laboratory results taken from publication PMC5196489 (International Journal for Parasitology: Drugs and Drug …, 2016).
# Entries after “also recorded” stand apart in the source; their conditions may differ.
# Tests used:
# [1] = biological target: T1, Sm.5HTRL (Schistosoma mansoni, UniProt A0A173FEI8); assay: cAMP biosensor; assay type: cell-based; conditions: for block of Sm.5HTRL dependent cAMP generation in vitro: Fig. 1; for IC50: read-out: IC50 Sm.5HTRL, inhibition of 5-HT (0.8 μM) evoked cAMP generation, HEK293 cells co-transfected with 22-F cAMP biosensor, IBMX 200 μM
# T1 sequence (A0A173FEI8 1-547): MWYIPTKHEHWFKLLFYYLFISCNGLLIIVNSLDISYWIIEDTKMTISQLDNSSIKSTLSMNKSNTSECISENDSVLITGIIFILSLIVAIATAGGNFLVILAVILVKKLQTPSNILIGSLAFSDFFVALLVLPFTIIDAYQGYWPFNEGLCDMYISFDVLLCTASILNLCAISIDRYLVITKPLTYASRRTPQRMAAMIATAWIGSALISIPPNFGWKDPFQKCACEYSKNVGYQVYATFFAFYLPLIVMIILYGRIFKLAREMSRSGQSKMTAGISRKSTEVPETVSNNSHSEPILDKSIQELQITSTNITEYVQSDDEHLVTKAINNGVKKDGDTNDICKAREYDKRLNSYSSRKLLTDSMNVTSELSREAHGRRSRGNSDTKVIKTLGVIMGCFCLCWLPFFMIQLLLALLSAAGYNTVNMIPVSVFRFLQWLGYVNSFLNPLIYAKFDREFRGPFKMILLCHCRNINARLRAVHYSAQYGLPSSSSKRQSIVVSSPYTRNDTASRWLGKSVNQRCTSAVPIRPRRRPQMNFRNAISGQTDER
# [2] = system: larval schistosomules; assay: Schistosomule mobility; assay type: cell-based, Schistosoma mansoni; conditions: for IC50: Schistosoma mansoni, 0.5 h, read-out: IC50 schistosomule
# Summary of the method: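 S. mansoni PR-1 cercariae mechanically transformed, tails removed on Percoll, kept in modified Basch medium without serotonin (37 °C, 5% CO2); about 200 per 0.5 mL well. Basal movement recorded first, then 5-HT (10 μM), then rising doses of test compound added at 20x. Incubated 30 min before a 1 min video. Mobility scored as body-length deviations >20% from the mean per minute.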
# [3] = system: adult S. mansoni; assay: Adult schistosome mobility assay; assay type: cell-based, Schistosoma mansoni
# [4] = biological target: T1, Sm.5HTRL; conditions: chemical screening data; ref Chan et al., 2016b; cited from earlier work
# [5] = system: larval schistosomules; conditions: ref Chan et al., 2014; cited from earlier work
# [6] = system: human 5-HT7 receptor (Hs.5HT7R); conditions: ref Farrell et al., 2016; cited from earlier work
smiles,measurement,setting,value
"COc1cc2c(cc1O)C[C@H]1c3c(cc(O)c(OC)c3-2)CCN1C [Boldine, (+)boldine]",block of Sm.5HTRL dependent cAMP generation in vitro,[1],completely blocked
same,IC50,[1],1.1 ± 0.1 µM
same,IC50,[2],2.5 ± 1.4 µM
same,effect on 5-HT stimulated motility,"[3]; female adult worms, increasing 5-HT",high doses of 5-HT were competent at restoring motility
CC(C)C[C@H]1C(=O)N2CCC[C@H]2[C@]2(O)O[C@](NC(=O)[C@@H]3C=C4c5cccc6[nH]c(Br)c(c56)C[C@H]4N(C)C3)(C(C)C)C(=O)N12 [bromocriptine],inhibition at Sm.5HTRL,[4],"potent, and long lasting inhibition"
"COc1ccc2c(c1O)-c1c3c(cc4c1[C@H](C2)N(C)CC4)OCO3 [Bulbocapnine, (+)-Bulbocapnine]",IC50,[1],15.2 ± 2.5 µM
same,IC50,[2],76.1 ± 17.8 µM
"NCCc1c[nH]c2ccc(O)cc12 [5-HT, 5-hydroxytryptamine, reference compound]",increase in schistosomule contractility,[2]; 5-HT 10 μM versus basal movement in media lacking 5-HT,3–5 fold
same,effect of 5-HT on adult worm movement,"[3]; control worms, Fig. 4C&D","stimulated movement, most evident in female worms"
"CN1CCc2cccc3c2[C@H]1Cc1ccc(O)c(O)c1-3 [Apomorphine, R-(−)-apomorphine, reference compound]",IC50,[1],15.2 ± 3.3 µM
same,IC50,[2],24.2 ± 15.1 µM
same,effect on schistosomule contractility,[5],inhibits schistosomule contractility
"CSc1ccc2c(c1)C(N1CCN(C)CC1)Cc1ccccc1S2 (centres unmarked) [methiothepin, reference compound]",effect on 5-HT stimulated schistosomule contractility,"[2]; 5-HT 10 μM plus methiothepin 10 μM, Fig. 2A",reversed this effect
"COc1cc2c3c(c1OC)-c1ccccc1C[C@H]3N(C)CC2 [Nuciferine, (−)nuciferine]",block of Sm.5HTRL dependent cAMP generation in vitro,[1],completely blocked
same,IC50,[1],0.24 ± 0.04 µM
same,inhibition of larval contractions / schistosomule motility,"[2]; 5-HT 10 μM plus increasing doses of aporphine, Fig. 2",particularly effective at inhibiting larval contractions
same,IC50,[2],0.62 ± 0.22 µM
same,action at the human 5-HT7 receptor,[6],inverse agonist
same,effect on basal motility,"[3]; female adult worms, drug 10 μM, 2 h, p < 0.01 versus p < 0.05",more effective than the other ligands
same,effect on 5-HT stimulated motility,"[3]; male adult worms, increasing 5-HT (≤1 mM)",no 5-HT stimulated motility even at the highest 5-HT doses; also recorded: nuciferine action not reversed by 5-HT
